36 sequences from the array DNA melting data of Ke et al. (doi:10.1101/2024.01.08.574731) can be followed below.

Data set [1] in a line: folding enthalpy; higher = less favourable; fluorescence melt of hairpins on a sequencing array, two-state fit. Particulars: sodium 0.088 M. In short, it runs like this: (§1)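 With Cy3 and quencher oligos annealed, library hairpins on a sequenced MiSeq flow cell were imaged for Cy3 fluorescence in 50 mM Na-HEPES pH 8.0, 25 mM NaCl, in 2.5 °C steps up to 60 °C. Melting temperature and folding enthalpy were derived from bootstrapped two-state fits of signals normalised to pre-quench Cy3 and to control constructs. Four replicates were combined by inverse variance, with fitted temperatures raised by 9.35 °C to match UV melts.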

The nature of data set [2]: melting temperature; fluorescence melt of hairpins on a sequencing array, two-state fit, raised by 9.35 °C to match UV melts. As to conditions: sodium 0.088 M. In outline: as §1

Consider GACCTGCGAAAGCATGTC (((.(((....))).))), for which the folding enthalpy in data set [1] was -28.4 kcal/mol. Besides, the Tm in data set [2] is 49.9 °C.

Regarding GACCTGGGAAACCAAGTC (((.(((....))).))), the folding enthalpy in data set [1] is -29.7 kcal/mol. For the same sequence, in data set [2], the Tm stood at 33.4 °C.

As for GACGAACGAAAGTTTGTC (((.(((....))).))), the folding enthalpy in data set [1] is -43.7 kcal/mol. Also, in data set [2], the Tm was 54.2 °C.

Take GACGAAGGAAACCTCGTC (((((.(....).))))): the folding enthalpy in data set [1] is -33 kcal/mol. Also, the Tm in data set [2] came to 46 °C.

On to GACGACGAAAGTCACGTC ((((((....)))..))), for which the folding enthalpy in data set [1] was -19.6 kcal/mol. Also, the Tm in data set [2] was 41.1 °C.

In the case of GACGACGAAAGTCAGGTC ((((((....)))..))), the folding enthalpy in data set [1] was -19.9 kcal/mol. Also, the Tm in data set [2] was found to be 44.3 °C.

Turning to GACGACGAAAGTCGTGTC ((((((....)))..))), in data set [1], the folding enthalpy is -10.5 kcal/mol. Further, the Tm in data set [2] amounted to 59.9 °C.

For the sequence GACGACGGAAACACCGTC ((((..(....)..)))), the folding enthalpy in data set [1] was -13.2 kcal/mol. Moreover, the Tm in data set [2] turned out to be 38.2 °C.

In the case of GACGACGGAAACATCGTC (((((.(....).))))), the folding enthalpy in data set [1] was -34.2 kcal/mol. Further, the Tm in data set [2] stood at 45.7 °C.

For the sequence GACGATGGAAACATCGTC (((((((....))))))), in data set [1], the folding enthalpy is -41.7 kcal/mol. The Tm in data set [2] came out at 67.9 °C.

Consider GACGCAACGAAAGTTGTC (((..(((....)))))), for which the folding enthalpy in data set [1] was -10 kcal/mol. For the same sequence, in data set [2], the Tm was 34.1 °C.

For GACGCACGAAAGTGTGTC (((.(((....))).))), the folding enthalpy in data set [1] is -45.6 kcal/mol. Besides, the Tm in data set [2] amounted to 61.8 °C.

For GACGCAGAAATGCGTC ((((((....)))))), the folding enthalpy in data set [1] is -35.9 kcal/mol. Also, in data set [2], the Tm stood at 68.5 °C.

Turning to GACGCAGGAAACTGTGTC (((.(((....))).))), the folding enthalpy in data set [1] is -39.8 kcal/mol. The Tm in data set [2] is 52.5 °C.

In the case of GACGCCCCGAAAGGGGTC (((..(((....)))))), the folding enthalpy in data set [1] is -7.73 kcal/mol. For the same sequence, the Tm in data set [2] turned out to be 40.2 °C.

Turning to GACGCCGAAAGGCATGTC ((((((....)))..))), in data set [1], the folding enthalpy was -15.2 kcal/mol. Besides, the Tm in data set [2] was determined as 43.3 °C.

For GACGCCGAAAGGCCAGTC ((((((....)))..))), the folding enthalpy in data set [1] was -15 kcal/mol. Besides, in data set [2], the Tm amounted to 40.7 °C.

Turning to GACGCCGAAAGGCGAGTC ((((((....)))..))), in data set [1], the folding enthalpy was -8.04 kcal/mol. Further, the Tm in data set [2] turned out to be 43.7 °C.

Turning to GACGCCGGAAACGGTGTC (((.(((....))).))), in data set [1], the folding enthalpy was -45.9 kcal/mol. Further, in data set [2], the Tm is 63.9 °C.

GACGCGGCGAAAGCCGTC (((..(((....)))))): the folding enthalpy in data set [1] was -5.1 kcal/mol. Further, the Tm in data set [2] came out at 32.6 °C.

Regarding GACGCGGGAAACCGTGTC (((.(((....))).))), in data set [1], the folding enthalpy was -39.4 kcal/mol. In data set [2], the Tm was determined as 58.2 °C.

As for GACGCTGGAAACAGCATC ((.((((....)))).)), the folding enthalpy in data set [1] is -12.7 kcal/mol. Moreover, the Tm in data set [2] was 41.3 °C.

On to GACGGCGAAAGCCCAGTC ((((((....)))..))), for which the folding enthalpy in data set [1] is -13.1 kcal/mol. Also, the Tm in data set [2] was determined as 41.8 °C.

As for GACGGCGAAAGCCGAGTC ((((((....)))..))), in data set [1], the folding enthalpy was -8.09 kcal/mol. The Tm in data set [2] stood at 45.8 °C.

Turning to GACGGCGGAAACACCGCC (.(((.(....).))).), the folding enthalpy in data set [1] was -10.1 kcal/mol. Also, in data set [2], the Tm came to 44.1 °C.

With GACGGCGGAAACGTCGTC ((((.((....)).)))), the folding enthalpy in data set [1] is -52.8 kcal/mol. Besides, the Tm in data set [2] amounted to 61.1 °C.

Consider GACGGGCGAAAGCCAGTC (((.(((....))).))), for which the folding enthalpy in data set [1] is -21.7 kcal/mol. In addition, the Tm in data set [2] is 67.9 °C.

In the case of GACGGGGGAAACCTCGTC ((((.((....)).)))), the folding enthalpy in data set [1] was -31.7 kcal/mol. Also, in data set [2], the Tm is 55.1 °C.

As to GACGGTGAAAACCGTC ((((((....)))))), in data set [1], the folding enthalpy is -32.1 kcal/mol. Further, the Tm in data set [2] is 68.5 °C.

With GACGGTGGAAACGCCGTC (((((.(....).))))), the folding enthalpy in data set [1] is -37.7 kcal/mol. Besides, the Tm in data set [2] turned out to be 62.9 °C.

For GACGTACGAAAGTAGGTC (((.(((....))).))), in data set [1], the folding enthalpy is -38.5 kcal/mol. Also, the Tm in data set [2] was found to be 52.6 °C.

Turning to GACGTACGAAAGTATGTC (((.(((....))).))), the folding enthalpy in data set [1] was -43.4 kcal/mol. Besides, in data set [2], the Tm stood at 54.6 °C.

For GACGTAGAAATACGTC ((((((....)))))), the folding enthalpy in data set [1] was -38.5 kcal/mol. For the same sequence, the Tm in data set [2] was determined as 55 °C.

Regarding GACGTCCGAAAGGAGGTC (((.(((....))).))), the folding enthalpy in data set [1] is -30.9 kcal/mol. Further, the Tm in data set [2] was determined as 58.3 °C.

GACGTCGGAAACGATGTC (((.(((....))).))): in data set [1], the folding enthalpy is -52.2 kcal/mol. For the same sequence, the Tm in data set [2] worked out at 54.7 °C.

Consider GACGTGCGAAAGCAGGTC (((.(((....))).))), for which the folding enthalpy in data set [1] was -36.2 kcal/mol. Moreover, the Tm in data set [2] is 62.4 °C.
